Bioassay records (PubChem BioAssay)
Most compounds without a hit are left out; they make up all but 3.9% or so of the library.
XBP1 UPR activ: activators of adaptive arm of unfolded protein response (XBP1) | CHO-XBP1 luciferase reporter, IRE1-XBP1 UPR activation, luminescence; percent of tunicamycin response, DMSO as zero | actives 0.33% (n = 330,000) | activation, % at 20 µM;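 active = versus positive control, 20 µM dose yields 30% or more activation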;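 also: 100% = tunicamycin at 10 µg/mL and 0% = DMSO only wells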
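Material: CHO-XBP1 cells stably carrying IRE1-XBP1-driven luciferase reporter / Amount: 1000 cells per well / Compound: 20 µM, 1% DMSO / Times: 6 h treatment, 37 °C / Detection: luciferase luminescence / Measure: % activation of reporter signal versus tunicamycin and DMSO controls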
CHOP inh: blocks CHOP induction under ER stress; inhibition, % at 10 µM; AID 2732; CHO-K1 CHOP-promoter luciferase, tunicamycin-induced, 15-18 h; actives 3.8% (n = 220,000);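 active = compounds that reduced the stress-induced luciferase reporter signal by more than about 70% of percent inhibition, limit read from the data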;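 also: 0% = tunicamycin plus vehicle and 100% = wells without tunicamycin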
Jurkat NFkB inh: inhibitors of the PMA/ionomycin-induced NF-kB reporter in Jurkat cells; PMA/ionomycin-induced NF-kB luciferase reporter, luminescence; inhibition, % at 4 µM; actives 0.53% (n = 330,000); in the data active = inhibition above about 50%
Gli-Sufu block: Gli-Sufu pathway antagonism | Sufu-KO-LIGHT fibroblasts, Gli luciferase reporter luminescence | inhibition, % at 5 µM | actives 0.74% (n = 340,000) | AID 588413;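 active = inhibition above about 55%, limit read from the data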;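 also: 0% = DMSO-treated cells and 100% = wells with medium but no cells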
UPR CHOP act: apoptotic UPR (CHOP) activation; AID 449763; CHO-CHOP luciferase reporter, luminescence; percent of tunicamycin response over DMSO baseline; activation, % at 10 µM; actives 0.34% (n = 330,000);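 active = at 10 µM dose, activation of 40% or more, normalized to positive control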;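 also: 100% = tunicamycin at 10 µg/mL and 0% = DMSO alone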
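assay system = CHO CHOP reporter cells | amount = 500 CHO-CHOP cells per well | buffer or medium = F12 with 10% FBS | incubation = 16-18 h cell attachment, then 6 h compound exposure, 37 °C | detection = luminescence read with Steady-Glo | read-out = percent activation relative to tunicamycin control | controls = tunicamycin high control, DMSO low control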
697 NFkB inh: lowers PMA/ionomycin-induced NF-kB signal in 697 B cells; 697 B-cell NF-kB luciferase reporter, 16 h; inhibition, % at 4 µM; actives 0.33% (n = 330,000); in the data active = inhibition above about 35%
Starred values were filed as active, the others as inactive; · = no result shown.

SMILES	XBP1 UPR activ	CHOP inh	Jurkat NFkB inh	Gli-Sufu block	UPR CHOP act	697 NFkB inh
O=C1CC(N2CCC(Cc3ccccc3)CC2)C(=O)N1CCc1ccccc1 (centres undefined)	-2	72*	-9	0	-1	0
O=C(Nc1ccccn1)c1ccc(C(=O)Nc2ccccn2)cc1	-5	·	-45	-39	6	-1
Nc1ncnc2c1ncn2[C@@H]1O[C@H](C(=O)NC2CC2)[C@H](O)C1O (some centres undefined)	·	-19	·	·	·	·
CCC(=O)N(Cc1ccco1)c1nc(-c2cc(OC)ccc2OC)cs1	5	75*	-4	-1	0	11
Nc1nc(-c2ccccc2)c(-c2ccccc2)s1	1	16	2	0	1	17
O=C(/C=C/c1ccccc1)N1c2ccccc2Sc2ccc(C(F)(F)F)cc21	-3	70*	-2	-3	0	-2
Nc1nc(-c2ccccc2)c(-c2ccc([N+](=O)[O-])cc2)s1	0	74*	7	8	4	-14
CSc1ccc(S(=O)(=O)NC2CCCCCC2)cc1	-5	78*	12	3	-1	-2
CC(C)(C)c1ccc(/C=N/OCC(=O)NCc2ccc(F)cc2)cc1	0	75*	-3	4	1	-48
CC1CCCC(C)N1C(=O)COC(=O)CNC(=O)c1ccc(Cl)cc1Cl (centres undefined)	-1	·	17	-4	0	19
O=C(CSc1ccc(-c2ccco2)nn1)Nc1ccccc1F	-2	·	14	-1	-1	-1
O=C1Nc2ccccc2Oc2cc([N+](=O)[O-])ccc21	2	74*	-7	-23	-2	16
CCOC(=O)c1[nH]c2cc3c(cc2c1NC(=O)CN1CC(C)CC(C)C1)OCO3 (centres undefined)	-4	79*	-14	-21	0	12
CCOC(=O)c1ccccc1NC(=O)c1n[nH]c(=O)c2ccccc12	3	93*	-13	0	-1	7
CC(=O)C(C(C)=O)C(c1ccccc1)c1nc2ccccc2[nH]c1=O (centres undefined)	3	·	8	-3	-1	7
CC(C)(C)C(=O)NC(=S)NNC(=O)c1ccc(Cl)cc1Cl	13	92*	-3	-4	0	-4
C=C(NC(=O)C(=C)NC(=O)c1csc(C2=NC3c4csc(n4)C4NC(=O)c5csc(n5)C(C(C)(O)C(C)O)NC(=O)C5CSC(=N5)/C(=C/C)NC(=O)C(C(C)O)NC(=O)c5csc(n5)C3(CC2)NC(=O)C(C)NC(=O)C(=C)NC(=O)C(=C)NC(=O)C(C(C)C)NC2C=Cc3c(C(C)O)cc(nc3C2O)C(=O)OC4C)n1)C(N)=O (centres undefined)	·	·	·	66*	·	·
Cc1cc(C)cc(OCc2ccc(C(=O)O)o2)c1	1	48	-3	-1	-2	21
O=C(CCN1C(=O)C2C3C=CC(C3)C2C1=O)N1CC(=O)N(CCc2ccccc2)C(=O)C1 (centres undefined)	-1	4	8	·	4	-17
NC(=O)c1ccsc1NC(=O)COC(=O)Cc1cccc2ccccc12	-1	85*	8	-15	0	-26
CC(c1ccco1)N(C(=O)c1ccc(C#N)cc1)c1ccccn1 (centres undefined)	5	11	-10	-1	-2	15
Cc1noc(C)c1C(=O)Nc1sc2c(c1C(N)=O)CCCCC2	0	91*	-2	-5	4	2
c1ccc(CCc2nc(-c3ccccc3)no2)cc1	2	36	-56	-56	6	-31
C(=N\Nc1nc2ccccc2[nH]1)/c1ccc2ncccc2c1	2	1	-19	-57	6	-132
O=C(O)C1C2C=CC(C2)C1C(=O)NCc1ccc(Cl)cc1Cl (centres undefined)	-6	·	4	-6	0	-8
SMILES	XBP1 UPR activ	CHOP inh	Jurkat NFkB inh	Gli-Sufu block	UPR CHOP act	697 NFkB inh
N/C(Cc1ccc([N+](=O)[O-])cc1)=N\OC(=O)C(c1ccccc1)c1ccccc1	0	83*	3	2	3	-6
Cc1ccc(N(C(=O)Cc2c[nH]c3ccccc23)C(C(=O)NC2CCCCC2)c2ccco2)cc1 (centres undefined)	6	88*	-5	6	2	10
COc1ccccc1NC(=O)c1nnn(CC(=O)Nc2cccc(SC)c2)c1N	-1	70*	1	-8	-3	13
COc1ccc(N2C(=S)N=C(Nc3ccccc3)C23CCCCC3)cc1	7	101*	8	-2	-1	-15
COCC(=O)N1C[C@H]2CON(C)[C@H]2C[C@H]1c1cccc(-c2ccc(C#N)cc2)c1	·	·	·	-13	·	·
Cc1nn(-c2ccccc2)c(C)c1C(=O)OC(C)C(=O)NC1CCCCC1C (centres undefined)	0	·	21	5	0	3
O=C1ON=C(c2ccccc2)/C1=C/c1ccc(-c2ccccc2[N+](=O)[O-])o1	·	104*	·	-3	·	·
c1ccc(OCCCc2nc(-c3ccncc3)no2)cc1	2	90*	5	2	-1	5
O=S(=O)(NCCc1csc(-c2cccnc2)n1)c1ccc(Cl)s1	-3	78*	-12	9	-2	-4
CN(CC(=O)Nc1c(Cl)cccc1Cl)C(=O)Cc1ccc(S(=O)(=O)N2CCOCC2)s1	-3	·	2	5	1	-19
Cc1ccc(C2NC(c3ccc(C)cc3)C(C)C(=NO)C2C)cc1 (centres undefined)	-3	84*	16	36	2	0
O=Nc1c(-c2cccc([N+](=O)[O-])c2)nc2ncccn12	9	34	12	·	131*	13
O=C1CS(=O)(=O)c2ccccc2N1	-1	·	6	6	0	2
COc1cccc(NC(=O)C2CCC(CNS(=O)(=O)c3ccc4c(c3)CC(C)N4C(C)=O)CC2)c1 (centres undefined)	-6	·	-14	-13	-2	1
COc1ccc(CCNC(=O)c2cc(-c3cccs3)on2)cc1OC	12	5	-31	3	1	-12
Oc1ccc(C(c2nnnn2C2CCCC2)N2CCc3ccccc3C2)cc1 (centres undefined)	1	88*	-4	1	1	-5
COc1cccc(NC(=O)CN(C)C(=O)C2=COCCO2)c1	2	·	-4	0	1	1
CCOC(=O)C1CCCN(CC(=O)Nc2c(C(=O)OC)[nH]c3ccc(Br)cc23)C1 (centres undefined)	0	77*	5	27	0	19
CCOc1cc2c(cc1C(C)(C)C)NC(=O)CS2	0	85*	5	8	-2	8
COc1ccc(S(=O)(=O)N2CCOCC2)cc1NC(=O)c1ccncc1	-1	·	-3	-1	-3	19
Cc1ccc(C(=O)/C=C/c2cn(CN3CCN(C)CC3)c3ccccc23)cc1	3	82*	8	-24	6	-90
